The subject of assay [1] is Mycobacterium tuberculosis. Description: Antitubercular activity against Mycobacterium tuberculosis H37Rv in anaerobic condition after 7 days by low oxygen recovery assay. The assay is classed as functional. Conditions: 168 h.
Assay [2] relates to Mycobacterium tuberculosis. Briefly: Antitubercular activity against Mycobacterium tuberculosis H37Rv in aerobic condition after 7 days by microplate alamar blue assay. Type of assay: functional. Conditions: 168 h. An outline of the steps: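 M. tuberculosis H37Rv, replicating culture; 8-day microplate assay with Alamar blue added on day 7 to read growth. […] Mean of at least two independent determinations ± SD.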
For orientation: Alamar Blue is a resazurin reagent that responds to reducing activity.

A further assay has as its system Vero. Briefly: Cytotoxicity against african green monkey Vero cells after 72 hrs by MTS assay. The assay is classed as cell-based. Conditions: Chlorocebus sabaeus. An outline of the steps: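 VERO cells (CCL-81), 72 h exposure, tetrazolium dye read-out.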
In general terms: Tetrazolium assays rely on reduction of a dye to a coloured formazan, in cell work by metabolically active cells.

The structures appear in SMILES notation. Values after ≈ are worked out from the molar mass of the structure shown.

In general, MIC refers to the lowest concentration that inhibits growth of the organism. As usually defined, the IC50 is the point on the concentration scale where inhibition reaches its midpoint.

For `Nc1cccc(-c2ccc(CO[C@@H]3COc4nc([N+](=O)[O-])cn4C3)cc2)c1`, the MIC in assay [1] is 1.4 µM (≈ 0.513 µg/mL); in assay [2], 0.12 µM (≈ 0.044 µg/mL). The same compound returned an IC50 with Vero greater than 125 µM.
On the same counts, the results for `O=[N+]([O-])c1cn2c(n1)OC[C@@H](OCc1ccc(-c3ccccc3F)cc1)C2` are 0.67 µM (≈ 0.247 µg/mL), 0.19 µM (≈ 0.0702 µg/mL) and greater than 125 µM.
`N#Cc1ccc(-c2cccc(CO[C@@H]3COc4nc([N+](=O)[O-])cn4C3)c2)cc1`: the minimal inhibitory concentration (MIC) in assay [1] came to 4.8 µM (≈ 1.81 µg/mL); in assay [2] it was 0.23 µM (≈ 0.0866 µg/mL). The compound also returned a half-inhibitory concentration (IC50) with Vero greater than 125 µM.
`COc1cc(-c2ccc(CO[C@@H]3COc4nc([N+](=O)[O-])cn4C3)cc2)ccc1F`: the results for the minimum inhibitory concentration (MIC) in assay [1] and in assay [2] were 1.5 µM (≈ 0.599 µg/mL) and 0.045 µM (≈ 0.018 µg/mL), respectively. Also, the IC50 with Vero is greater than 125 µM.
Consider `O=[N+]([O-])c1cn2c(n1)OC[C@@H](OCc1ccc(-c3cc(F)c(F)c(F)c3)cc1)C2`, for which the MIC is 0.76 µM (≈ 0.308 µg/mL) in assay [1] and 0.04 µM (≈ 0.0162 µg/mL) in assay [2]. Besides, the IC50 with Vero was greater than 125 µM.
On the same counts, the results for `CC(C)(C)OCc1ccc(-c2ccc(CO[C@@H]3COc4nc([N+](=O)[O-])cn4C3)cc2)cc1` are 3.1 µM (≈ 1.36 µg/mL), 0.077 µM (≈ 0.0337 µg/mL) and greater than 125 µM.
On the same counts, the results for `CC(C)c1cccc(-c2ccc(CO[C@@H]3COc4nc([N+](=O)[O-])cn4C3)cc2)c1` are 4.2 µM (≈ 1.65 µg/mL), 0.14 µM (≈ 0.0551 µg/mL) and greater than 125 µM.
The corresponding values for `O=[N+]([O-])c1cn2c(n1)OC[C@@H](OCc1ccc(-c3cccc(O)c3)cc1)C2` are 3.1 µM (≈ 1.14 µg/mL), 0.14 µM (≈ 0.0514 µg/mL) and greater than 125 µM.
Turning to `O=[N+]([O-])c1cn2c(n1)OC[C@@H](OCc1ccc(-c3cccc(F)c3)cc1)C2`, the MIC in assay [1] was 2.2 µM (≈ 0.813 µg/mL); in assay [2], 0.045 µM (≈ 0.0166 µg/mL). In addition, in the assay with Vero, the IC50 is greater than 125 µM.
As to `O=[N+]([O-])c1cn2c(n1)OC[C@@H](OCc1ccc(-c3ccc(OC(F)(F)F)c([N+](=O)[O-])c3)cc1)C2`, the results for the MIC in assay [1] and in assay [2] were 1.6 µM (≈ 0.769 µg/mL) and 0.045 µM (≈ 0.0216 µg/mL), respectively. The same compound came in with an IC50 in the assay on Vero greater than 125 µM.
Consider `N#Cc1cccc(-c2ccc(CO[C@@H]3COc4nc([N+](=O)[O-])cn4C3)cc2)c1`, for which the MIC worked out at 1.3 µM (≈ 0.489 µg/mL) in assay [1] and 0.12 µM (≈ 0.0452 µg/mL) in assay [2]. In the assay with Vero, the IC50 is greater than 125 µM.
In the case of `O=[N+]([O-])c1cn2c(n1)OC[C@@H](OCc1cccc(-c3ccccc3)c1)C2`, the MIC in assay [1] came to 2.1 µM (≈ 0.738 µg/mL); in assay [2] it was 0.095 µM (≈ 0.0334 µg/mL). The same compound registered an IC50 in the assay on Vero greater than 125 µM.
The corresponding values for `O=[N+]([O-])c1cn2c(n1)OC[C@@H](OCc1ccc(-c3ccc(Cl)cc3)cc1)C2` are 2.7 µM (≈ 1.04 µg/mL), 0.015 µM (≈ 0.00579 µg/mL) and greater than 125 µM.
Take `O=[N+]([O-])c1cn2c(n1)OC[C@@H](OCc1cccc(-c3ccc4ccccc4c3)c1)C2`: the MIC in assay [1] is 3.2 µM (≈ 1.28 µg/mL); in assay [2] it was 0.12 µM (≈ 0.0482 µg/mL). In the assay on Vero, this compound displayed an IC50 greater than 125 µM.
The corresponding values for `CC(C)c1ccc(-c2ccc(CO[C@@H]3COc4nc([N+](=O)[O-])cn4C3)cc2)cc1` are greater than 32 µM, 0.1 µM (≈ 0.0393 µg/mL) and greater than 125 µM.
The corresponding values for `COc1cccc(Cl)c1-c1ccc(CO[C@@H]2COc3nc([N+](=O)[O-])cn3C2)cc1` are 0.74 µM (≈ 0.308 µg/mL), 0.055 µM (≈ 0.0229 µg/mL) and greater than 125 µM.
On the same counts, the results for `O=[N+]([O-])c1cn2c(n1)OC[C@@H](OCc1cccc(-c3ccc(OC(F)F)cc3)c1)C2` are 2.8 µM (≈ 1.17 µg/mL), 0.06 µM (≈ 0.025 µg/mL) and greater than 125 µM.
For the compound `O=[N+]([O-])c1cn2c(n1)OC[C@@H](OCc1ccc(-c3ccccc3OC(F)(F)F)cc1)C2`, the MIC in assay [1] is 0.97 µM (≈ 0.422 µg/mL); in assay [2], 0.035 µM (≈ 0.0152 µg/mL). Also, in the assay on Vero, the IC50 was greater than 125 µM.
Take `COc1ccc(-c2ccc(CO[C@@H]3COc4nc([N+](=O)[O-])cn4C3)cc2)cc1`: the values for the MIC in assay [1] and in assay [2] were 6.8 µM (≈ 2.59 µg/mL) and 0.065 µM (≈ 0.0248 µg/mL), respectively. For the same compound, the IC50 with Vero is greater than 125 µM.
The corresponding values for `O=[N+]([O-])c1cn2c(n1)OC[C@@H](OCc1ccc(-c3ccc(Cl)c(O)c3)cc1)C2` are 2.1 µM (≈ 0.844 µg/mL), 0.2 µM (≈ 0.0804 µg/mL) and greater than 125 µM.
`O=[N+]([O-])c1cn2c(n1)OC[C@@H](OCc1ccc(-c3cccc(Cl)c3)cc1)C2`: the MIC in assay [1] stood at 1.6 µM (≈ 0.617 µg/mL); in assay [2] it was 0.06 µM (≈ 0.0231 µg/mL). Further, the IC50 with Vero was greater than 125 µM.
On the same counts, the results for `O=[N+]([O-])c1cn2c(n1)OC[C@@H](OCc1ccc(-c3ccccc3Oc3ccccc3)cc1)C2` are 1.8 µM (≈ 0.798 µg/mL), 0.06 µM (≈ 0.0266 µg/mL) and greater than 125 µM.
The corresponding values for `O=[N+]([O-])c1cn2c(n1)OC[C@@H](OCc1ccc(-c3ccc4ccccc4c3)cc1)C2` are 0.87 µM (≈ 0.349 µg/mL), 0.045 µM (≈ 0.0181 µg/mL) and greater than 125 µM.
The corresponding values for `O=Cc1cccc(-c2ccc(CO[C@@H]3COc4nc([N+](=O)[O-])cn4C3)cc2)c1` are 0.57 µM (≈ 0.216 µg/mL), 0.14 µM (≈ 0.0531 µg/mL) and greater than 125 µM.
Take `N#Cc1cccc(-c2cccc(CO[C@@H]3COc4nc([N+](=O)[O-])cn4C3)c2)c1`: the MIC was 3.7 µM (≈ 1.39 µg/mL) in assay [1] and 0.17 µM (≈ 0.064 µg/mL) in assay [2]. For the same compound, the IC50 in the assay with Vero was greater than 125 µM.
As for `O=[N+]([O-])c1cn2c(n1)OC[C@@H](OCc1ccc(-c3ccccc3)cc1)C2`, the MIC is 3.9 µM (≈ 1.37 µg/mL) in assay [1] and 0.045 µM (≈ 0.0158 µg/mL) in assay [2]. In addition, in the assay with Vero, the IC50 is greater than 125 µM.
Turning to `O=Cc1ccccc1-c1ccc(CO[C@@H]2COc3nc([N+](=O)[O-])cn3C2)cc1`, the MIC stood at 0.78 µM (≈ 0.296 µg/mL) in assay [1] and 0.08 µM (≈ 0.0303 µg/mL) in assay [2]. Moreover, the IC50 in the assay on Vero was greater than 125 µM.
`CSc1ccc(-c2ccc(CO[C@@H]3COc4nc([N+](=O)[O-])cn4C3)cc2)cc1`: the minimal inhibitory concentration (MIC) in assay [1] was found to be 0.95 µM (≈ 0.378 µg/mL); in assay [2], 0.075 µM (≈ 0.0298 µg/mL). This compound also displayed an IC50 in the assay on Vero greater than 125 µM.
The corresponding values for `O=[N+]([O-])c1cn2c(n1)OC[C@@H](OCc1ccc(-c3ccccc3O)cc1)C2` are 4.6 µM (≈ 1.69 µg/mL), 0.12 µM (≈ 0.0441 µg/mL) and greater than 125 µM.
`O=[N+]([O-])c1cn2c(n1)OC[C@@H](OCc1ccc(-c3ccc(F)c(F)c3)cc1)C2`: the MIC in assay [1] was 1.2 µM (≈ 0.465 µg/mL); in assay [2], 0.03 µM (≈ 0.0116 µg/mL). The same compound registered an IC50 in the assay on Vero greater than 125 µM.
Regarding `O=[N+]([O-])c1cn2c(n1)OC[C@@H](OCc1ccc(-c3cccc(OCCO)c3)cc1)C2`, the MIC in assay [1] came to 5.4 µM (≈ 2.22 µg/mL); in assay [2] it was 0.46 µM (≈ 0.189 µg/mL). For the same compound, the half-maximal inhibitory concentration (IC50) in the assay on Vero was greater than 125 µM.
The corresponding values for `COc1c(F)cc(-c2ccc(CO[C@@H]3COc4nc([N+](=O)[O-])cn4C3)cc2)cc1F` are 1.3 µM (≈ 0.543 µg/mL), 0.045 µM (≈ 0.0188 µg/mL) and greater than 125 µM.
On the same counts, the results for `O=[N+]([O-])c1cn2c(n1)OC[C@@H](OCc1ccc(-c3ccc(-c4ccccc4)cc3)cc1)C2` are greater than 32 µM, 0.09 µM (≈ 0.0385 µg/mL) and greater than 125 µM.
The corresponding values for `COc1ccccc1-c1ccc(CO[C@@H]2COc3nc([N+](=O)[O-])cn3C2)cc1` are 1.4 µM (≈ 0.534 µg/mL), 0.065 µM (≈ 0.0248 µg/mL) and greater than 125 µM.
In the case of `CC(C)(C)c1ccc(-c2ccc(CO[C@@H]3COc4nc([N+](=O)[O-])cn4C3)cc2)cc1`, the MIC is greater than 32 µM in assay [1] and 0.095 µM (≈ 0.0387 µg/mL) in assay [2]. This compound returned an IC50 with Vero greater than 125 µM.
The corresponding values for `O=[N+]([O-])c1cn2c(n1)OC[C@@H](OCc1cccc(-c3ccc(C(F)(F)F)cc3)c1)C2` are 2.9 µM (≈ 1.22 µg/mL), 0.12 µM (≈ 0.0503 µg/mL) and greater than 125 µM.

The values above are taken from ChEMBL document CHEMBL1156778, “Synthesis and structure-activity studies of biphenyl analogues of the tuberculosis drug (6S)-2-nitro-6-{[4-(trifluoromethoxy)benzyl]oxy}-6,7-dihydro-5H-imidazo[2,1-b][1,3]oxazine (PA-824)” (J Med Chem, 2010).
